Results of several laboratories.
Protocols differ between the studies behind these lines.
Cell line: NCI-H460
Read-out: cell growth or viability

SMILES	assay	setting	endpoint	value
C=C(Cl)C(=O)Nc1cc(Nc2nc(N3CCSCC3)c3sccc3n2)c(OC)cc1N(C)CCN(C)C	MTT		IC50	1320 nM
COc1ccc(C(=O)/C=C/c2cc3c(cc2Br)OCO3)cc1S(N)(=O)=O	SRB	10 µM	inhibition	100%
C=C(Cl)C(=O)Nc1cc(Nc2nc(N3CCCC3)c3sccc3n2)c(OC)cc1N(C)CCN(C)C	MTT		IC50	6480 nM
COc1ccc(C(=O)/C=C/c2cccc(Cl)c2)cc1S(N)(=O)=O	SRB	10 µM	inhibition	97%
c1ccc(-c2n(Cc3ccc4ccccc4c3)cc[n+]2Cc2ccc3ccccc3c2)cc1	SRB		TGI	2870 nM
C=CC(=O)Nc1cc(Nc2nc(N3CCc4sccc4C3)c3cccnc3n2)c(OC)cc1N1CCN(C(C)=O)CC1	MTT		IC50	> 50000 nM
Cc1cc(C)n(C(=S)[S][Au][PH](CCCCCC[PH]([Au][S]C(=S)n2nc(C)cc2C)(c2ccccc2)c2ccccc2)(c2ccccc2)c2ccccc2)n1	SRB		GI50	638 nM
CS(=O)(=O)CCNCc1ccc(-c2ccc3ncnc(Nc4ccc(OCc5cccc(F)c5)c(Cl)c4)c3c2)o1	MTT	72 h	EC50	32000 nM
COc1ccc(C(=O)/C=C/c2cccc(Cl)c2Cl)cc1S(N)(=O)=O	SRB	48 h	GI50	1900 nM
C=C(Cl)C(=O)Nc1cc(Nc2nc(Nc3cnn(C)c3)c3sccc3n2)c(OC)cc1N1CCN(C)CC1	MTT		IC50	239 nM
CCCc1n(Cc2ccc3ccccc3n2)cc[n+]1Cc1ccc2ccccc2c1	SRB		TGI	10600 nM
COc1cc(-c2ccc(-c3ccc(C(=N)N)nc3)s2)cc(OC)c1OC	SRB		GI50	2100 nM
COc1ccc(C(=O)/C=C/c2cccc3ccccc23)cc1S(N)(=O)=O	SRB	48 h	GI50	1800 nM
C=CC(=O)Nc1cc(Nc2nc(N3CCc4sccc4C3)c3cccnc3n2)c(OC)cc1N(C)C	MTT		IC50	> 50000 nM
CCCCc1n(Cc2ccc3ccccc3n2)cc[n+]1Cc1ccc2ccccc2n1	SRB		TGI	11600 nM
COc1ccc(C(=O)/C=C/c2cccnc2)cc1S(N)(=O)=O	SRB	48 h	GI50	9100 nM
C=C(c1ccc(C(=O)O)cc1)c1cc2c(cc1C)C(C)(C)CCC2(C)C	MTT	72 h	EC50	52000 nM
CCc1n(Cc2ccc3ccccc3n2)cc[n+]1Cc1ccc2ccccc2n1	SRB		TGI	11900 nM
COc1ccc(-c2ccc(-c3ccc(C(=N)N)nc3)s2)cc1	SRB		GI50	520 nM
C=CC(=O)Nc1cccc(Oc2nc(Nc3ccc(N4CCN(C)CC4)cc3)nc3ccsc23)c1	MTT		IC50	642 nM
COc1ccc(C(=O)/C=C/c2ccc3ccccc3c2)cc1S(N)(=O)=O	SRB	48 h	GI50	3000 nM
